# Measured values: paper PMC5095872 (Chemmedchem, 2016)
# What was measured:
# [1] = Liver microsome stability, monkey; format: in vitro ADME; settings: monkey liver microsomes; well-stirred model
# [2] = Liver microsome stability, human; format: in vitro ADME; settings: human liver microsomes; well-stirred model
# [3] = Liver microsome stability, rat; format: in vitro ADME; settings: rat liver microsomes; well-stirred model
# [4] = Hepatocyte stability, dog; format: in vitro ADME; settings: dog hepatocytes; well-stirred model
# In short: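 Dog hepatocytes. Intrinsic clearance (CLint) was scaled to blood clearance with the well-stirred liver model: CLb = QH×CLint/(QH + CLint). Dog liver blood flow (QH) was 2.1 L h⁻¹ kg⁻¹.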
# [5] = Hepatocyte stability, rat; format: in vitro ADME; settings: rat hepatocytes; well-stirred model
# [6] = Hepatocyte stability, monkey; format: in vitro ADME; settings: monkey hepatocytes; well-stirred model
# [7] = Liver microsome stability, mouse; format: in vitro ADME; settings: mouse liver microsomes; well-stirred model
# [8] = Liver microsome stability, dog; format: in vitro ADME; settings: dog liver microsomes; well-stirred model
# [9] = Hepatocyte stability, human; format: in vitro ADME; settings: human hepatocytes; well-stirred model
# In short: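 Human hepatocytes. Intrinsic clearance (CLint) was converted to blood clearance with the well-stirred hepatic model: CLb = QH×CLint/(QH + CLint). Human liver blood flow (QH) was 1.32 L h⁻¹ kg⁻¹.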
# [10] = In vivo pharmacokinetics, rat; settings: male Wistar rat, 0.6 mg kg^−1 p.o.; Cmax,p.o./dose p.o.
# [11] = In vivo pharmacokinetics, dog; settings: female Beagle dog, 0.2 mg kg^−1 p.o.; Cmax,p.o./dose p.o.
# [12] = Caco-2 permeability assay; format: in vitro ADME; settings: human
"LM stability CL b,LM [2] [mL/min/kg]","Hep stability CL b,Hep [4] [mL/min/kg]","Hep stability CL b,Hep [5] [mL/min/kg]","LM stability CL b,LM [7] [mL/min/kg]","LM stability CL b,LM [8]",SMILES,other results
3.17,0.017,0.67,6,0.017 mL/min/kg,Cc1c(NC(=O)c2cc(C(N)=O)nc3cc(F)ccc23)c(C(F)(F)F)nn1Cc1ccc(C#N)cn1 [Compound 54],"LM stability CL b,LM [1]: 6.67 mL/min/kg; LM stability CL b,LM [3]: 6.17 mL/min/kg; Hep stability CL b,Hep [6]: 5.33 mL/min/kg; Hep stability CL b,Hep [9]: 0.5 mL/min/kg"
3.67,,14.8,,,Cc1c(NC(=O)c2cc(C(N)=O)nc3cc(F)ccc23)c(C(F)(F)F)nn1Cc1ncc(C#N)cn1 [Compound 58],
8.83,,20,,,Cc1c(NC(=O)c2cc(C(N)=O)nc3cc(F)ccc23)c(C(F)(F)F)nn1Cc1cnc(C#N)cn1 [Compound 57],
,,43.3,36.7,,Cc1c(NC(=O)c2cc(C(F)(F)F)nc3ccc(Br)cc23)c(C(F)(F)F)nn1Cc1ccc(F)cc1 [Compound 12],
,,33.3,38.3,,Cc1ccc2nc(C(N)=O)cc(C(=O)Nc3c(C(F)(F)F)nn(Cc4ccc(C#N)cc4)c3C)c2c1 [Compound 17],
14.5,,,,,Cc1c(NC(=O)c2cc(C(N)=O)nc3cc(F)ccc23)c(C(C)C)nn1Cc1ccc(C#N)cc1 [Compound 43],
20,,61.7,66.7,,Cc1ccc2nc(C)cc(C(=O)Nc3c(C)nn(Cc4ccc(F)cc4)c3C)c2c1 [Compound 2],
5.33,3.33,,,stable,"Cc1c(NC(=O)c2cc(C(N)=O)nc3cc(F)ccc23)c(C(F)(F)F)nn1Cc1ccc(C#N)cc1 [Compound 19, N ^4 ‐[1‐(4‐Cyanobenzyl)‐5‐methyl‐3‐(trifluoromethyl)‐1H‐pyrazol‐4‐yl]‐7‐fluoroquinoline‐2,4‐dicarboxamide]","LM stability CL b,LM [1]: 12.7 mL/min/kg; C max,norm,p.o. [10]: 0.33 kg L ^−1; C max,norm,p.o. [11]: 0.93 kg L ^−1; Hep stability CL b,Hep [9]: 6.17 mL/min/kg"
3.5,1.83,30,23.3,1 mL/min/kg,Cc1c(NC(=O)c2cc(C(N)=O)nc3ccccc23)c(C(F)(F)F)nn1Cc1ccc(C#N)cc1 [Compound 13],"Papp A→B at 2 h, 2 µM [12]: 7.4 ×10⁻⁶ cm/s"
